The target of series [1] is T1, Bile salt export pump (Homo sapiens, UniProt O95342, E297G). Briefly: Restoration of human BSEP E297G mutant trafficking to cell membrane in MDCK2 cells co-expressing NTCP assessed as accumulation of [3H]taurocholate at 100 uM preincubated for 24 hrs prior incubation with [3H]taurocholate measured after 2 hrs by liquid scintillation counting. Particulars: mdck2, 2 h; call rule not given here. Type of series: cell membranes.

Series [2] has as its target T1, Bile salt export pump. Kind of series: Restoration of human BSEP E297G mutant trafficking to cell membrane in MDCK2 cells co-expressing NTCP assessed as accumulation of [3H]taurocholate at 10 uM preincubated for 24 hrs prior incubation with [3H]taurocholate measured after 2 hrs by liquid scintillation counting. Type of series: cell membranes. Particulars: mdck2, 2 h. An outline of the steps:
(§1)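 Human WT or E297G BSEP delivered by recombinant adenovirus (50 MOI) into MDCK II cells on 24-well plates, 1 day after seeding. GFP adenovirus serves as control. Compounds added 24 h post-infection for 24 h. Cells washed with Krebs–Henseleit buffer pH 7.4, then incubated with [3H]TC for 2 h and washed with ice-cold buffer. Lysed in 2 N HCl, neutralized with NaOH, counted by scintillation. Read-out is the BSEP/GFP accumulation ratio.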

In series [3] the target is Bile salt export pump (Homo sapiens, UniProt O95342). Kind of series: Restoration of wild type human BSEP trafficking to cell membrane in MDCK2 cells co-expressing NTCP assessed as decrease in [3H]taurocholate accumulation at 10 to 100 uM preincubated for 24 hrs prior incubation with [3H]taurocholate measured after 2 hrs by liquid scintillation counting. The series is classed as cell membranes. Particulars: mdck2, 2 h. The gist of the method:
as §1

Series [4] has as its target T1, Bile salt export pump. Briefly: Restoration of human BSEP E297G mutant trafficking to cell membrane in MDCK2 cells co-expressing NTCP assessed as increase in [3H]taurocholate transport measuring apparent efflux clearance across the apical membrane at 1 mM preincubated for 24 hrs prior incubation with [3H]taurocholate measured after 2 hrs by transcellular transport assay relative to control. The series is classed as cell-based. The note with it: mdck2, 2 h, 1000 µM. The gist of the method:
(§2)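 MDCK II cells grown 2 days on Transwell inserts, then infected with E297G BSEP or GFP adenovirus (50 MOI). Compounds added 24 h later for 24 h. [3H]TC added basally. PS_apical is the steady-state transcellular rate over 2 h divided by the cellular [3H]TC concentration at 2 h. Mean ± SE of triplicates.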

Series [5] deals with T1, Bile salt export pump. Briefly: Restoration of human BSEP E297G mutant trafficking to cell membrane in MDCK2 cells co-expressing NTCP assessed as decrease in [3H]taurocholate accumulation preincubated for 24 hrs prior incubation with [3H]taurocholate measured after 2 hrs by liquid scintillation counting. Type of series: cell membranes. Particulars: mdck2, 2 h. An outline of the steps:
as §1

Series [6] addresses T1, Bile salt export pump. Briefly: Restoration of human BSEP E297G mutant trafficking to cell membrane in MDCK2 cells co-expressing NTCP assessed as increase in [3H]taurocholate transport measuring apparent efflux clearance across the apical membrane at 10 uM preincubated for 24 hrs prior incubation with [3H]taurocholate measured after 2 hrs by transcellular transport assay relative to control. The series is classed as cell-based. Particulars: mdck2, 2 h. An outline of the steps: as §2

T1 sequence (O95342 whole entry E297G): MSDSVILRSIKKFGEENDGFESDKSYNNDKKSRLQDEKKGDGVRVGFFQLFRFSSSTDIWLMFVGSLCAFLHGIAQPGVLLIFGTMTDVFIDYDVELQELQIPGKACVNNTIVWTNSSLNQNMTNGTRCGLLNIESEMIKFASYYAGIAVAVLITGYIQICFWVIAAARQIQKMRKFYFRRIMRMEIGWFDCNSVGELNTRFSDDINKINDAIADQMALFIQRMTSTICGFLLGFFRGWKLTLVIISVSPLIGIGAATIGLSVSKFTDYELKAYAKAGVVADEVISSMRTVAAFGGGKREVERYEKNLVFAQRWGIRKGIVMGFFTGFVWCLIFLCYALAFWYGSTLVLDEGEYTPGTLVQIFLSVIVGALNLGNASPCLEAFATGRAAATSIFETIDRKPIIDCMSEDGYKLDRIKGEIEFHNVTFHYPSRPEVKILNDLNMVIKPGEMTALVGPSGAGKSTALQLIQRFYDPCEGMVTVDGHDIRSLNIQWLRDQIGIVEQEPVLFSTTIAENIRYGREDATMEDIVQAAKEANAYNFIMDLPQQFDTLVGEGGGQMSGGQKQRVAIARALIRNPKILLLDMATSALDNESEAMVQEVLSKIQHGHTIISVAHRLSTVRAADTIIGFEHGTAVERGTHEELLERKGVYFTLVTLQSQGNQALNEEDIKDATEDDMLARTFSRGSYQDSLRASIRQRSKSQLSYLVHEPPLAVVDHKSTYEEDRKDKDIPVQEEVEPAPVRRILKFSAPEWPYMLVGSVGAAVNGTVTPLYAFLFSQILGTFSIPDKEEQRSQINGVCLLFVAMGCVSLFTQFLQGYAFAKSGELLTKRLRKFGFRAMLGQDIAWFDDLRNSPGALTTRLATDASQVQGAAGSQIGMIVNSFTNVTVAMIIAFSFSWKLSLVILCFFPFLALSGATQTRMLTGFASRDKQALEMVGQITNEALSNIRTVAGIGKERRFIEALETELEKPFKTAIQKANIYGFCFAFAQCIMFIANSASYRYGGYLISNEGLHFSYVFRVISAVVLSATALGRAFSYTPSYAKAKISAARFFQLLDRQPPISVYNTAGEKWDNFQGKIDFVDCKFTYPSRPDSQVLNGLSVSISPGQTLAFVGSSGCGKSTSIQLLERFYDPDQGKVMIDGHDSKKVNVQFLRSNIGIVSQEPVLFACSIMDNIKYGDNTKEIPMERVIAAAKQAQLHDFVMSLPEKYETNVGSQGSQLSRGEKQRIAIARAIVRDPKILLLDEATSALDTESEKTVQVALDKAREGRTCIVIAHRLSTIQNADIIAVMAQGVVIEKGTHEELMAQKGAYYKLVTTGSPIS
Bile salt export pump (Homo sapiens, UniProt O95342), sequence (O95342 whole entry): as the sequence (O95342 whole entry E297G) above, with G297E counted along it

`C[C@H](CCC(=O)O)[C@H]1CC[C@H]2[C@@H]3CC[C@@H]4C[C@H](O)CC[C@]4(C)[C@H]3C[C@H](O)[C@]12C` [DEOXYCHOLIC ACID]: the Activity at Bile salt export pump [1] worked out at 65%.
For the molecule `Cc1cccc(C)c1-c1noc(C(C)C)c1COc1ccc(C(=O)N(Cc2ccccc2)c2cccc(C(=O)O)c2)c(Cl)c1`, on Bile salt export pump [2], the Activity is reported as 93%.
Take `C[C@H](CCC(=O)O)[C@H]1CC[C@H]2[C@@H]3[C@H](O)C[C@@H]4C[C@H](O)CC[C@]4(C)[C@H]3C[C@H](O)[C@]12C` [CHOLIC ACID]: the Activity result on Bile salt export pump [3] was “Active”; at Bile salt export pump [1] it was 40%; at Bile salt export pump [2], 73%.
In the case of `CC(C)c1onc(-c2c(Cl)cccc2Cl)c1COc1ccc(C(=O)N(Cc2ccccc2)c2cccc(C(=O)O)c2)cc1`, the Activity at Bile salt export pump [2] turned out to be 85%.
Still for that read-out and setting: to `CCCCN(C(=O)c1ccc(OCc2c(-c3c(Cl)cccc3Cl)noc2C(C)C)cc1Cl)c1cccc(C(=O)O)c1` belongs 49%; to `CC(C)c1onc(-c2c(Cl)cccc2Cl)c1COc1ccc(C(=O)N(c2cccc(C(=O)O)c2)c2ccc3ccccc3c2)c(Cl)c1`, 70%.
On the same count and under the same terms, to `CC(C)c1onc(-c2ccccc2)c1COc1ccc(C(=O)N(Cc2ccccc2)c2cccc(C(=O)O)c2)c(Cl)c1` belongs 64%.
`C[C@H](CCC(=O)NCC(=O)O)[C@H]1CC[C@H]2[C@@H]3[C@H](O)C[C@@H]4C[C@H](O)CC[C@]4(C)[C@H]3C[C@H](O)[C@]12C` [GLYCOCHOLIC ACID]: at Bile salt export pump [1], the Activity came out at 108%.
On to `CC(C)c1onc(-c2c(Cl)cccc2Cl)c1COc1ccc(C(=O)N(C)c2cccc(C(=O)O)c2)c(Cl)c1`, for which the Activity on Bile salt export pump [2] was 66%.
For the molecule `CC(C)c1onc(-c2c(Cl)cccc2Cl)c1COc1ccc(C(=O)N(c2cccc(C(=O)O)c2)c2cccc3ccccc23)c(Cl)c1`, the Activity on Bile salt export pump [2] stood at 59%.
On the same count and under the same terms, to `CC(C)c1onc(-c2c(Cl)cccc2Cl)c1COc1ccc(C(=O)N(Cc2ccccc2)c2ccc(C(=O)O)cc2)c(Cl)c1` belongs 35%; to `CC(C)c1onc(-c2c(Cl)cccc2Cl)c1COc1ccc(C(=O)N(Cc2ccccc2)c2ccccc2C(=O)O)c(Cl)c1`, 80%.
On the same count and under the same terms, in the case of `CC(C)c1onc(-c2c(Cl)cccc2Cl)c1COc1ccc(C(=O)Nc2cccc(C(=O)O)c2)c(Cl)c1` it was 111%.
As for `C[C@H](CCC(=O)O)[C@H]1CC[C@H]2[C@@H]3[C@@H](O)C[C@@H]4C[C@H](O)CC[C@]4(C)[C@H]3CC[C@]12C` [URSODIOL], the Activity came to 43% at Bile salt export pump [1] and 76% at Bile salt export pump [2].
Turning to `O=C(O)CCCc1ccccc1`, the “fold change (FC)” value at Bile salt export pump [4] turned out to be 3.
Turning to `C[C@H](CCC(=O)O)[C@H]1CC[C@H]2[C@@H]3[C@H](O)C[C@@H]4C[C@H](O)CC[C@]4(C)[C@H]3CC[C@]12C` [CHENODIOL], the Activity at Bile salt export pump [1] came out at 46%; on Bile salt export pump [2] it was 50%.
Regarding `CC(C)c1onc(-c2c(Cl)cccc2Cl)c1COc1ccc(/C=C/c2cccc(C(=O)O)c2)c(Cl)c1`, the Activity entry on Bile salt export pump [5] is “Dose-dependent effect”; at Bile salt export pump [2], 33%.
Consider `COC(=O)c1cccc(N(Cc2ccccc2)C(=O)c2ccc(OCc3c(-c4c(Cl)cccc4Cl)noc3C(C)C)cc2Cl)c1`, for which, on Bile salt export pump [2], the Activity is 93%.
Regarding `CC(C)c1onc(-c2c(Cl)cccc2Cl)c1COc1ccc(C(=O)N(Cc2ccccc2)c2cccc(C(=O)O)c2)c(Cl)c1`, the Activity result is “Dose-dependent effect” at Bile salt export pump [5] and 31% on Bile salt export pump [2]. Also, the “fold change (FC)” value on Bile salt export pump [6] was determined as 7.
`CC(C)c1onc(-c2c(Cl)cccc2Cl)c1COc1ccc(C(=O)N(CCc2ccccc2)c2cccc(C(=O)O)c2)c(Cl)c1`: on Bile salt export pump [2], the Activity is reported as 53%.

Values taken from ChEMBL document CHEMBL2016441, “Discovery and structural development of small molecules that enhance transport activity of bile salt export pump mutant associated with progressive familial intrahepatic cholestasis type 2” (Bioorg Med Chem, 2012).
